Activity calls are given as the source filed them.
Tests used:
Type in all cases: functional
Hs-578T = assay: Growth inhibition of human HS578T cells
MDA-MB-231 = assay: Growth inhibition of human MDA-MB-231 cells
MCF7 = assay: Growth inhibition of human MCF7 cells
DU-145 = assay: Growth inhibition of human DU145 cells
PC-3 = assay: Growth inhibition of human PC3 cells
UO-31 = assay: Growth inhibition of human UO31 cells
In short: (§1)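 Tested at the NCI in its human disease-oriented in vitro screen of 60 tumour cell lines, following the Monks et al. methods. Activity is expressed as GI50, given as log molar values.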

TK-10 = assay: Growth inhibition of human TK10 cells; in short: as §1
SN12C = assay: Growth inhibition of human SN12C cells; in short: as §1
RXF 393 = assay: Growth inhibition of human […] cells
CAKI-1 = assay: Growth inhibition of human CAKI1 cells
ACHN = assay: Growth inhibition of human ACHN cells
A498 = assay: Growth inhibition of human A498 cells
786-0 = assay: Growth inhibition of human 786-0 cells
SK-OV-3 = assay: Growth inhibition of human SK-OV-3 cells; in short: as §1
OVACR8 = assay: Growth inhibition of human OVACR8 cells
OVACR5 = assay: Growth inhibition of human OVACR5 cells
OVACR4 = assay: Growth inhibition of human OVACR4 cells
OVACR3 = assay: Growth inhibition of human […] cells
IGROV-1 = assay: Growth inhibition of human IGROV1 cells
UACC-62 = assay: Growth inhibition of human UACC62 cells; in short: as §1
UACC-257 = assay: Growth inhibition of human UACC257 cells; in short: as §1
SK-MEL-5 = assay: Growth inhibition of human SK-MEL-5 cells; in short: as §1
SK-MEL-28 = assay: Growth inhibition of human SK-MEL-28 cells; in short: as §1
SK-MEL-2 = assay: Growth inhibition of human SK-MEL-2 cells; in short: as §1
M19-MEL = assay: Growth inhibition of human M19-MEL cells
M14 = assay: Growth inhibition of human M14 cells
Malme-3M = assay: Growth inhibition of human MALME-3M cells
LOX IMVI = assay: Growth inhibition of human LOX IMVI cells
XF498 = assay: Growth inhibition of human XF498 cells; in short: as §1
U-251 = assay: Growth inhibition of human U251 cells; in short: as §1
SNB-75 = assay: Growth inhibition of human SNB75 cells; in short: as §1
SNB-19 = assay: Growth inhibition of human SNB19 cells; in short: as §1
SF-539 = assay: Growth inhibition of human SF539 cells; in short: as §1
SF-295 = assay: Growth inhibition of human SF295 cells; in short: as §1
SF-268 = assay: Growth inhibition of human SF268 cells; in short: as §1
SW-620 = assay: Growth inhibition of human SW620 cells; in short: as §1
KM-20L2 = assay: Growth inhibition of human KM20L2 cells
KM12 = assay: Growth inhibition of human KM12 cells
HT-29 = assay: Growth inhibition of human HT29 cells
HCT-15 = assay: Growth inhibition of human HCT15 cells
HCT-116 = assay: Growth inhibition of human HCT116 cells
HCC 2998 = assay: Growth inhibition of human HCC2998 cells
DLD-1 = assay: Growth inhibition of human DLD1 cells
COLO 205 = assay: Growth inhibition of human COLO205 cells
DMS-273 = assay: Growth inhibition of human DMS273 cells
DMS144 = assay: Growth inhibition of human DMS144 cells
LXFL 529 = assay: Growth inhibition of human LXFL529 cells
NCI-H522 = assay: Growth inhibition of human NCI-H522 cells
NCI-H460 = assay: Growth inhibition of human NCI-H460 cells
NCI-H322M = assay: Growth inhibition of human NCI-H322M cells
NCI-H23 = assay: Growth inhibition of human NCI-H23 cells
NCI-H226 = assay: Growth inhibition of human NCI-H226 cells
HOP-92 = assay: Growth inhibition of human HOP92 cells
HOP-62 = assay: Growth inhibition of human HOP62 cells
HOP-18 = assay: Growth inhibition of human HOP18 cells
EKVX = assay: Growth inhibition of human EKVX cells
A549 = assay: Growth inhibition of human A549 cells
SR = assay: Growth inhibition of human SR cells; in short: as §1
RPMI8266 = assay: Growth inhibition of human RPMI8266 cells
MOLT-4 = assay: Growth inhibition of human MOLT4 cells
K562 = assay: Growth inhibition of human K562 cells
HL-60(TB) = assay: Growth inhibition of human HL60(TB) cells
CCRF-CEM = assay: Growth inhibition of human CCRF-CEM cells
MDA-MB-435 = assay: Growth inhibition of human MDA-MB-435 cells
MDA-N = assay: Growth inhibition of human MDA-N cells
BT-549 = assay: Growth inhibition of human BT549 cells
T47D = assay: Growth inhibition of human T47D cells; in short: as §1
NCI/ADR-RES = assay: Growth inhibition of human MCF7/ADR-RES cells

Measured: Activity

Cc1cc2c([nH]c3ccccc32)c2c1OC(C)(C)[C@H]1[C@H]3CC(C)(C)Oc4c(C)cc5c6ccccc6n(c5c43)[C@@H]21
inactive: all assays above

COc1cc(Cn2c3ccccc3c3cc(C)c4c(c32)C=CC(C)(CCC=C(C)C)O4)cc2c1[nH]c1ccccc12 (stereo unspecified)
inactive: all assays above

From ChEMBL document CHEMBL1142636 (2000)
